Source: PubChem BioAssay
PglD inh: C. jejuni PglD acetyltransferase inhibitors, primary screen, biochemical, DTNB colorimetric, single point; purified PglD enzyme, DTNB colorimetric CoA detection; inhibition, % at 12.5 µM; AID 602405, 2012; hit rate 0.098% among 360,000; in the data active = inhibition above about 16%, passing the limit was not always enough
ERp5 inh: inhibitors of ERp5-driven insulin aggregation, primary screen, biochemical, turbidity, absorbance 650 nm, single point | AID 651711, 2012 | 90 min | hit rate 0.05% among 350,000 | Protein disulfide-isomerase A6 (Homo sapiens), Q15084 | inhibition, % at 9.99 µM;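 active = mean replicate inhibition above about 25%, with every replicate also reaching it, limit read from the data, passing the limit was not always enough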
PvdQ inh: P. aeruginosa PvdQ acylase inhibitors, primary screen, biochemical, fluorescence, plate reader and imaging, single point | PvdQ acylase [Pseudomonas aeruginosa LESB58] | inhibition, % at 10 µM | hit rate 0.063% among 340,000 | purified PvdQ acylase; in the data active = inhibition above about 30%, passing the limit was not always enough;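 also: 0% = vehicle neutral wells and 100% = reference inhibitor wells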
IMP-1 inh: IMP-1 metallo-beta-lactamase inhibitors, primary screen, biochemical, epi-absorbance readout, Pseudomonas aeruginosa enzyme. metallo-beta-lactamase IMP-1 (Pseudomonas aeruginosa). purified IMP-1, nitrocefin hydrolysis, epi-absorbance fluorescence. inhibition, % at 5.6 µM. hit rate 0.45% among 290,000. AID 1556, 2009;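 active = inhibition above the mean plus 3 SD of all compounds in the same screening run, cut at about 4.5% in these data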;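 also: 0% = IMP-1 with DMSO and 100% = DMSO wells lacking enzyme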
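System: purified IMP-1 / Input: IMP-1 dispensed at 0.2 nM / Medium: 50 mM HEPES pH 7.1, 50 µM ZnSO4, 0.05% Brij 35 / Timing: 15 min enzyme–compound preincubation, then 25 min nitrocefin reaction, 25 °C / Technique: plate fluorescence quenching by hydrolysis product, ex 480/em 530 nm / Repeats: singlicate testing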
VIM-2 inhibitor: VIM-2 metallo-beta-lactamase inhibitors, primary screen, biochemical, epi-absorbance readout, Pseudomonas aeruginosa enzyme; purified VIM-2, nitrocefin hydrolysis, epi-absorbance fluorescence; hit rate 0.89% among 290,000; inhibition, % at 5.6 µM;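 active = inhibition above the mean of all tested compounds plus 3 SD, cutoff set per screening run, cut at about 7.5% in these data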;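 also: red hydrolysis product quenches plate fluorescence so inhibitors raise well fluorescence; 0% = enzyme with DMSO and 100% = DMSO without enzyme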
PDI turbidity: inhibitors of human PDI, primary screen, biochemical, turbidity, single point, plate reader | hit rate 0.052% among 350,000 | Protein disulfide-isomerase (Homo sapiens), P07237 | AID 588391, 2011 | inhibition, % at 10 µM | PDI insulin aggregation turbidity, A650, 90 min;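 active = mean inhibition across replicates of 30% or more, whatever share of single replicates reach that level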
Target sequence (P07237 whole entry, looked up): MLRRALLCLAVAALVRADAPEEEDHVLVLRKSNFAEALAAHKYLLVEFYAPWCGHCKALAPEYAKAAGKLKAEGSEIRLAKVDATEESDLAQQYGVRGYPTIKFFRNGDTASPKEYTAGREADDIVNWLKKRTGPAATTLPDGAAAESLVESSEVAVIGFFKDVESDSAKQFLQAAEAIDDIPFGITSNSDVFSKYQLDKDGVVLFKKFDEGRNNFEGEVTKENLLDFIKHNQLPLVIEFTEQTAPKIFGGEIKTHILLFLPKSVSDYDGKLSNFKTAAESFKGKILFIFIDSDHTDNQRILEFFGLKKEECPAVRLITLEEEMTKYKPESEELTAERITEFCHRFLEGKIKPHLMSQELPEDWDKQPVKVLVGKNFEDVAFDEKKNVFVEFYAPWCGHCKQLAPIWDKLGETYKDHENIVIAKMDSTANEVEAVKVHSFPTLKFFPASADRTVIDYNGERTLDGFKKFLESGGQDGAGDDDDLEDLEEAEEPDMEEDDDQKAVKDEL
Numbers without * were called inactive; x = no result shown. Only some compounds are listed: those with a hit (about 1% of all), similar ones and a draw of the others.

SMILES	PglD inh	ERp5 inh	PvdQ inh	IMP-1 inh	VIM-2 inhibitor	PDI turbidity
COc1cccc(C(=O)CC(C(=O)O)c2ccc(F)cc2)c1 (stereo unspecified)	-7.7	-1.9	-14.7	-2.3	-2.4	7.8
O=C(C[C@H]1CC[C@H]2[C@@H](COC[C@@H](O)CN2S(=O)(=O)c2cccc(F)c2)O1)NCc1ccc2c(c1)OCO2	1.4	2.0	x	x	x	x
Cc1c(C)c2cc(Cl)c(O)c(CN3CCN(C)CC3)c2oc1=O	0.2	x	-12.7	6.2*	3.8	-10.1
C/C=C/c1ccc2c(c1)O[C@H](CN(C)Cc1cncnc1)[C@H](C)CN([C@@H](C)CO)S2(=O)=O	5.7	28.7*	x	x	x	x
CCCc1cc(=O)oc2c3c(c(Cl)cc12)OCN(CCCO)C3	x	x	x	10.1*	4.5	x
COc1cccc(S(=O)(=O)N[C@@H]2CC[C@H](CC(=O)NCc3ccncc3)O[C@@H]2CO)c1	0.3	-3.2	x	x	x	x
Cc1csc2nc3ccccc3c(=O)n12	3.8	x	-6.3	0.5	7.8*	-0.6
C[C@H](O)C#Cc1cnc2c(c1)C(=O)N([C@@H](C)CO)C[C@H](C)[C@@H](CN(C)C(=O)CC1CC1)O2	1.4	-5.7	x	x	x	x
O=C(c1ccco1)N1CCN(c2ncnc3c2oc2ccccc23)CC1	-5.6	x	-0.1	-3.4	10.0*	1.5
COc1ccc2c(c1)Cc1sc(NC(=O)c3ccco3)nc1-2	-3.3	x	-8.7	-1.8	-2.0	-38.1
CC(C)c1cc(NCCOCCO)n2c(nc3ccccc32)c1C#N	x	-8.9	-19.9	-0.5	11.9*	-0.6
CCCC(=O)Nc1ccccc1NC(C)=O	1.5	x	2.5	5.3*	-0.6	7.4
S=c1[nH]nc(-c2ccncc2)n1Cc1ccco1	5.0	x	-10.8	-4.5	-1.2	-1.3
COCC(=O)N1C[C@H](C)[C@H](OC)CN(C)C(=O)c2ccc(NC(=O)c3cc(C)on3)cc2OC[C@H]1C	3.7	3.4	x	x	x	x
Cc1cc(Cl)c2oc(C(=O)N3CCN(c4ccncc4)CC3)c(C)c2c1	3.4	-1.9	7.1	-3.9	7.8*	6.1
COc1ccc(-c2cc(C(F)(F)F)nc(N3CCCCCC3)n2)cc1	2.6	x	7.0	-3.3	-2.5	-2.2
COCC(=O)N1CCC2(CC1)CN(C(=O)CN1CCOCC1)[C@H](CO)c1c2c2ccc(OC)cc2n1C	x	3.7	x	x	x	x
CN(C)CCNC(=O)c1sc2nc(-c3ccccc3)cc(C(F)(F)F)c2c1N	-2.6	-2.0	-5.7	-1.5	11.8*	-3.2
C/C=C/c1ccc2c(c1)O[C@H](CN(C)S(C)(=O)=O)[C@H](C)CN([C@@H](C)CO)S2(=O)=O	-2.1	7.7	x	x	x	x
COc1cccc2c1C(=O)c1c(O)c3c(c(O)c1C2=O)C[C@@](O)(C(=O)CO)C[C@@H]3O[C@H]1C[C@H](N)[C@H](O)[C@H](C)O1	2.7	8.0	-6.4	5.7*	23.9*	7.1
Clc1cccc(Nc2c3c(nc4ncnn24)CCC3)c1	5.2	x	0.6	-3.4	3.9	10.1
CC(C)Sc1nc2ccccc2n2cnnc12	6.5	0.3	-5.2	-1.6	10.6*	-5.3
O=C(NC1CCCC1)c1cccc(Cl)c1	x	12.7	70.2*	-2.3	0.3	1.4
CC(=O)N1CC(=O)N2[C@H](CO)[C@@H](c3ccc(-c4ccncc4)cc3)[C@@H]2C1	x	-0.7	x	x	x	x
CCc1cccc(C)c1NC(=O)c1ccccc1	x	10.0	-5.1	-3.6	-6.7	9.3
SMILES	PglD inh	ERp5 inh	PvdQ inh	IMP-1 inh	VIM-2 inhibitor	PDI turbidity
COc1ccccc1-c1cn(CC[C@H]2CC[C@H](NC(=O)NC(C)C)[C@@H](CO)O2)nn1	-1.5	3.3	x	x	x	x
O=C(C1=C(O)C(=O)N(Cc2ccco2)C1c1cccs1)c1cccs1 (stereo unspecified)	x	-3.3	3.1	-1.2	-2.2	4.3
C/C=C/c1ccc2c(c1)O[C@@H](CN(C)Cc1cccnc1)[C@@H](C)CN([C@H](C)CO)S2(=O)=O	-0.2	-0.4	x	x	x	x
Cc1c(NC(=O)COC(=O)c2cc3c4ccccc4n(C)c3s2)c(=O)n(-c2ccccc2)n1C	1.6	x	-17.2	4.8*	2.5	-1.9
Cc1ccc(NC(=O)CCN2C(=O)c3cccc([N+](=O)[O-])c3C2=O)c(Br)c1	0.7	-2.9	-13.3	1.6	-0.1	-1.8
O=C1NC(c2ccccc2)(C(F)(F)F)SC2=NCCCN12 (stereo unspecified)	-1.0	x	-6.8	-5.3	7.4	4.0
COc1ccc2[nH]c(C(=O)O)c(CCC(=O)O)c2c1	1.5	x	1.4	1.5	-4.8	-0.9
CC(C)c1ccc(CNC(=O)C(=O)NCCCn2ccnc2)cc1	3.1	16.5	-19.1	30.0*	-1.1	-1.1
O=c1oc2c(O)cccc2cc1-c1nc2ccccc2[nH]1	0.0	1.2	-2.2	7.2*	6.4	18.5
CCCN1Cc2cccc(C(=O)Nc3ccc(CN4CCCC4)cc3)c2C1=O	5.9	x	-9.8	-2.2	11.6*	-5.0
CC(=O)Oc1ccc(C(=O)Nc2cccc(-c3nnc(-c4ccco4)o3)c2)cc1	1.5	3.9	-13.9	42.4*	-2.6	1.8
COC(=O)[C@]1(C)N[C@H](CN(C)S(=O)(=O)c2ccc(C(C)(C)C)cc2)[C@@H]2C(=O)N(C)C(=O)[C@@H]21	-0.7	4.4	-6.9	x	x	2.8
O=C(Nc1cc(F)ccc1F)N1CC(=O)N2[C@H](CO)[C@@H](c3ccc(-c4ccccc4)cc3)[C@@H]2C1	x	6.2	x	x	x	x
CC1(C)OC(=O)C(=Cc2ccc(-c3ccc(S(N)(=O)=O)cc3)o2)C(=O)O1	-0.8	-3.1	-4.6	34.3*	1.1	-7.9
CCCNC(=O)N1CCC2(CC1)CN(Cc1ccc(F)cc1)[C@@H](CO)c1[nH]c3cc(OC)ccc3c12	x	3.8	x	x	x	x
Cc1sc2ncnc(NCC(c3ccco3)N3CCCC3)c2c1C (stereo unspecified)	-2.5	x	-11.2	-0.6	10.6*	5.3
CN1CCN(CC(=O)n2c3c(c4ccccc42)CCCC3)CC1	x	x	-1.2	2.1	9.9*	-13.4
Cn1c2ccc(F)cc2c2nnc(SCCN3CCOCC3)nc21	0.6	2.0	-14.3	-1.7	7.8*	4.0
CCC(=O)N1C[C@@H](C)[C@@H](OC)CN(C)C(=O)c2ccc(NC(=O)C3CCOCC3)cc2OC[C@H]1C	-1.0	x	x	x	x	x
N/C(CS(=O)(=O)c1ccccn1)=N\OC(=O)c1ccccc1Cl	-1.6	-1.3	-7.7	-3.3	-2.1	3.0
Cc1ccccc1C(=O)N1CCN(C(c2ccccc2)c2ccccc2)CC1	x	x	-7.8	32.8*	-1.7	-7.1
